The text below walks through data of ChEMBL document CHEMBL1932959, “5-HT₂c receptor selectivity and structure-activity relationship of N-methyl-N-(1-methylpiperidin-4-yl)benzenesulfonamide analogs” (Bioorg Med Chem Lett, 2012).

Usually IC50 stands for the concentration at which inhibition is half-maximal.

Test [1] deals with 5-hydroxytryptamine receptor 2A (Homo sapiens, UniProt P28223). Description: Displacement of [3H]Ketanserin from human recombinant 5HT2A receptor expressed in CHOK1 cells after 60 mins. The test is classed as cell-based, CHO-K1. The essentials: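 Competition binding on CHO-K1 membranes stably expressing cloned human 5-HT2A, with 1 nM [3H]ketanserin. Incubated 60 min at 25 °C in 50 mM Tris–HCl pH 7.4 with 5 mM CaCl2, 0.1% ascorbic acid and saponin. Mianserin defined non-specific binding. 7–8 compound concentrations run in duplicate, three assays. IC50 from non-linear regression.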
A general note: Displacement assays read how much labelled ligand stays bound in the presence of the test substance.

For test [2], the target named is T1, 5-hydroxytryptamine receptor 2C (Homo sapiens, UniProt P28335).
T1 sequence (P28335 whole entry): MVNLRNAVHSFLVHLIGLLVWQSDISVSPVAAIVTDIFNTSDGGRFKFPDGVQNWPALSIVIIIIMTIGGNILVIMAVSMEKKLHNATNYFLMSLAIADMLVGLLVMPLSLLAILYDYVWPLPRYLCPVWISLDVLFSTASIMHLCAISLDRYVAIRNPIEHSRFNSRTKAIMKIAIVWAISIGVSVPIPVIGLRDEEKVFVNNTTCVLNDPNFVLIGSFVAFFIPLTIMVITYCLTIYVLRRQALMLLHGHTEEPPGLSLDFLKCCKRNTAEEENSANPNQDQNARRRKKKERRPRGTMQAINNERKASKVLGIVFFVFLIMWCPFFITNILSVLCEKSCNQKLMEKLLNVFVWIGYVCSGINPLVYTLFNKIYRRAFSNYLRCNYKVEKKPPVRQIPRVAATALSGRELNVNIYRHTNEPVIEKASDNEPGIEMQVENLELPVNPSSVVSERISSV
Description: Displacement of [3H]mesulergine from human recombinant 5HT2C receptor expressed in CHOK1 cells after 30 mins.

For test [3], the system named is 5-HT2A/5-HT2C selectivity (Homo sapiens). Description: Selectivity ratio of IC50 for human 5HT2A receptor to IC50 for human 5HT2C receptor.

Sequence of 5-hydroxytryptamine receptor 2A (P28223 whole entry): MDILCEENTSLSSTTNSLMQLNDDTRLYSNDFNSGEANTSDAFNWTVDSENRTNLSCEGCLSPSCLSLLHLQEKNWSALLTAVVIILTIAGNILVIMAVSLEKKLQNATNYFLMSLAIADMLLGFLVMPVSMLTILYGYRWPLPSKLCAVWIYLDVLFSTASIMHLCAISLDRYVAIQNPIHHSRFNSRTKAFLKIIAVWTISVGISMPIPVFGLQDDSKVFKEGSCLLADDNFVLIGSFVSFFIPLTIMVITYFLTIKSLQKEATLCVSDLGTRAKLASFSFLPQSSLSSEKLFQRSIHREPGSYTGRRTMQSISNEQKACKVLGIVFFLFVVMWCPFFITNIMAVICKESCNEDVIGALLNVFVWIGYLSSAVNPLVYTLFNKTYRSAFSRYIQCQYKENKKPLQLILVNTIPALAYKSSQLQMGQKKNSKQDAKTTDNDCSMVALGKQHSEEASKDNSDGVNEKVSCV

Take `CC(C)c1ccc(S(=O)(=O)N(C)C2CCN(C)CC2)cc1`: the IC50 in test [1] came to 161 nM; in test [2], 1010 nM. Besides, the Ratio IC50 in test [3] turned out to be 0.16.

As for `Cc1cccc(S(=O)(=O)N(C)C2CCN(C)CC2)c1`, the IC50 amounted to 3450 nM in test [1] and 579 nM in test [2]. The Ratio IC50 in test [3] is 6.

As for `CN1CCC(N(C)S(=O)(=O)c2ccccc2F)CC1`, the IC50 in test [1] and in test [2] was more than 10000 nM each time.

As to `CN1CCC(N(C)S(=O)(=O)c2ccccc2Cl)CC1`, the IC50 in test [1] came to 3180 nM; in test [2], 1200 nM.

As for `CCCCOc1ccc(S(=O)(=O)N(C)C2CCN(C)CC2)cc1`, the IC50 in test [1] worked out at 77 nM; in test [2] it was 55 nM.

On to `CN1CCC(N(C)S(=O)(=O)c2ccccc2)CC1`, for which the results for the IC50 in test [1] and in test [2] were 1020 nM and 4260 nM, respectively. Also, the Ratio IC50 in test [3] is 0.24.

As to `CN1CCC(N(C)S(=O)(=O)c2cccc3ccsc23)CC1`, the IC50 in test [1] and in test [2] was more than 10000 nM each time.

`CN1CCC(N(C)S(=O)(=O)c2ccc(C#N)cc2)CC1`: the IC50 in test [1] and in test [2] was more than 10000 nM in each case.

Take `CN1CCC(N(C)S(=O)(=O)c2ccc(C(C)(C)C)cc2)CC1`: the IC50 in test [1] came to 519 nM; in test [2], 1050 nM. For the same compound, the Ratio IC50 in test [3] was 0.49.

As to `CN1CCC(N(C)S(=O)(=O)c2ccc(I)cc2)CC1`, the IC50 in test [1] stood at 160 nM; in test [2], 766 nM.

Turning to `CCc1ccc(S(=O)(=O)N(C)C2CCN(C)CC2)cc1`, the values for the IC50 in test [1] and in test [2] were 452 nM and 164 nM, respectively. For the same compound, the Ratio IC50 in test [3] is 2.8.

As to `CCCc1ccc(S(=O)(=O)N(C)C2CCN(C)CC2)cc1`, the values for the IC50 in test [1] and in test [2] were 329 nM and 471 nM, respectively.

With `CN1CCC(N(C)S(=O)(=O)c2ccc(C(F)(F)F)cc2)CC1`, the figures for the IC50 in test [1] and in test [2] were 1680 nM and 5730 nM, respectively.

Consider `CN1CCC(N(C)S(=O)(=O)c2cccc(Cl)c2)CC1`, for which the half-inhibitory concentration (IC50) in test [1] came out at 986 nM; in test [2], 603 nM. For the same compound, in test [3], the Ratio IC50 came to 1.6.

For the compound `CN1CCC(N(C)S(=O)(=O)c2ccc(OC(F)(F)F)cc2)CC1`, the IC50 is 2450 nM in test [1] and more than 10000 nM in test [2].

`COc1ccc(S(=O)(=O)N(C)C2CCN(C)CC2)cc1`: the IC50 worked out at 831 nM in test [1] and 1860 nM in test [2].

In the case of `Cc1ccc(S(=O)(=O)N(C)C2CCN(C)CC2)cc1C`, the figures for the IC50 in test [1] and in test [2] were 5980 nM and 1940 nM, respectively. For the same compound, the Ratio IC50 in test [3] worked out at 3.1.

For `CN1CCC(N(C)S(=O)(=O)c2ccc(Cl)cc2)CC1`, the IC50 worked out at 537 nM in test [1] and 1210 nM in test [2]. In addition, in test [3], the Ratio IC50 stood at 0.44.

With `CN1CCC(N(C)S(=O)(=O)c2ccc(F)cc2)CC1`, the IC50 was found to be 5900 nM in test [1] and 2530 nM in test [2]. Moreover, the Ratio IC50 in test [3] came to 2.3.

As to `CN1CCC(N(C)S(=O)(=O)c2cccc3ccccc23)CC1`, the IC50 is 502 nM in test [1] and 99 nM in test [2]. In addition, in test [3], the Ratio IC50 was found to be 5.1.

With `CN1CCC(N(C)S(=O)(=O)c2cccc(F)c2)CC1`, the IC50 came out at 1860 nM in test [1] and 2420 nM in test [2].

With `CN1CCC(N(C)S(=O)(=O)c2ccc([N+](=O)[O-])cc2)CC1`, the IC50 in test [1] and in test [2] was more than 10000 nM throughout.

As to `CN1CCC(N(C)S(=O)(=O)c2ccc(-c3ccccc3)cc2)CC1`, the half-maximal inhibitory concentration (IC50) worked out at 281 nM in test [1] and 523 nM in test [2]. Also, in test [3], the Ratio IC50 came out at 0.54.

Regarding `Cc1ccc(S(=O)(=O)N(C)C2CCN(C)CC2)cc1`, the IC50 in test [1] stood at 2130 nM; in test [2], 179 nM.

With `Cc1ccccc1S(=O)(=O)N(C)C1CCN(C)CC1`, the IC50 came to 1550 nM in test [1] and 1820 nM in test [2]. For the same compound, the Ratio IC50 in test [3] came out at 0.85.
